Source: PubChem BioAssay (several laboratories)
SDO1 yeast rescue: compounds rescuing growth of sdo1-depleted yeast, bone marrow failure model. S. cerevisiae sdo1-depleted JHY4D growth rescue, OD600 30 h; active compounds read high; pdr5 snq2 efflux-pump mutant strain. z-score at 10 µM. 0.21% of 140,000 active;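 active = z-score above 3 at both the 24 hr and the 30 hr optical density reads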
FLuc act counter: affects firefly luciferase, flagging false hits in luciferase stimulation screens; AID 1027; 200,000 tested, under 10 active; ATPlite luciferase biochemical, luminescence, 10 min; 0 = ATP-free wells, 1 = DMSO control; activation factor at 10 µM;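 active = luciferase activation factor, scaled between plate controls, of at least 2 with compound at 10 µM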
Target sequence (P08659 whole entry, looked up): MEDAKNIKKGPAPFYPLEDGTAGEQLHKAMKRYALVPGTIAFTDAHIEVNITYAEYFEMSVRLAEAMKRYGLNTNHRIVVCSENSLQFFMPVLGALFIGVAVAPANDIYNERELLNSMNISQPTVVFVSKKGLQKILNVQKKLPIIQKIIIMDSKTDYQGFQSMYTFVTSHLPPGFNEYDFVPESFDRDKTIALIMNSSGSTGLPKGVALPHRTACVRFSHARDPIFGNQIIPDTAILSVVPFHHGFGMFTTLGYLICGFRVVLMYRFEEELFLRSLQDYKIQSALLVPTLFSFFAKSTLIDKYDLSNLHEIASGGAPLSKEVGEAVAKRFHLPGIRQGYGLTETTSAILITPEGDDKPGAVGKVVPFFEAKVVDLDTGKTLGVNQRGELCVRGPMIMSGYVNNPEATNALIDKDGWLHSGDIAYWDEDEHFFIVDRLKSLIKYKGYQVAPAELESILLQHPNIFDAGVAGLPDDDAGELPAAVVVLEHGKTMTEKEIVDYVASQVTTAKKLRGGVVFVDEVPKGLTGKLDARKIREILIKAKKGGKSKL
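Material: Luciferase/luciferin reagent mix; Doses: test compounds dosed from 2 mM stocks in 100% DMSO; Schedule: 10 min incubation after luciferase reagent addition, room temperature; Measured by: luminescence from luciferase reaction; Read-out: luminescence gain marking luciferase activators.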
APP 5'UTR act: activates APP 5'UTR luciferase reporter; SH-SY5Y APP 5'UTR luciferase reporter, luminescence; zero percent = DMSO vehicle wells; activation, % at 2 µM; 1% of 190,000 active;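 active = activation above a set limit, based on mean plus 3 SD of controls, cut at about 140% in these data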
STAT1 activator: STAT1 signaling activation; activation (% of control), % at 5.5 µM; 2.6% of 200,000 active; NIH 3T3 STAT1-luciferase reporter, IFN-gamma, luminescence; 100% = IFN-gamma alone, no compound;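 active = activation above the screen-wide mean activation plus 3 SD, cut at about 130% in these data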
FLuc inh counter: counter-screen for luciferase assay inhibitors: firefly luciferase inhibition; ATPLite firefly luciferase biochemical luminescence, 10 min; inhibition, % at 10 µM; 1.5% of 200,000 active; P08659;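 active = inhibition above about 50% when tested at 10 µM, limit read from the data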
NF-kB neuron act: raises NF-kB expression in human neuronal cells; 1.6% of 190,000 active; NF-kB reporter expression; active compounds read high; fold change at 12.5 µM; in the data active = fold change above about 3.3
A number is an active result; i = inactive; nt = no result shown. This is a sample that favours compounds with a hit; in the whole collection about 4.3% have one here.

SMILES	SDO1 yeast rescue	FLuc act counter	APP 5'UTR act	STAT1 activator	FLuc inh counter	NF-kB neuron act
Cc1ccsc1/C=N\NC(=O)c1n[nH]c2c1CCC2	i	i	i	i	71	4.8
Cc1cc(C(=O)CSc2nc3ccccc3o2)c(C)n1CC1CCCO1 (stereo unspecified)	i	i	i	142	i	i
CN(C)c1ccc(/C=N/n2ncc3ccccc32)cc1	i	i	355.2	150.2	59.7	i
C/C(=N\NC(=O)c1c(C)nc2ccccn12)c1ccco1	nt	i	i	133.5	i	i
CCOc1ccc2c(c1)sc(=NC(=O)C1CC1)n2C	i	i	i	150	i	i
Cc1cccn2cc(-c3ccccc3)nc12	i	i	154	138	69	4.3
Cc1ccc(-c2[nH]c3ccccc3c2SCCNC(=O)c2ccc(S(=O)(=O)N3CCOCC3)cc2)cc1	i	i	i	i	i	i
Cc1ccc(-n2cc(CNCCc3ncc(C)[nH]3)c(-c3ccc(F)cc3)n2)cc1	nt	i	i	i	i	i
Cc1ccc(-n2nc3cc(C)c(N)cc3n2)cc1	i	i	i	i	81	3.9
Cc1ccc(C(=O)O/N=C(\N)c2cccnc2)cc1[N+](=O)[O-]	i	i	i	i	75	i
Cc1ccc(C)c(OCC(=O)O/N=C(\N)c2ccccn2)c1	i	i	i	135	i	6.2
COc1ccc(C2CC(c3ccccc3)=NN2c2ccc(N)cc2)cc1 (stereo unspecified)	i	i	i	141	i	i
COc1ccc(-c2cc(C(=O)NNC3=NCCC3)c3c(C)nn(-c4ccccc4)c3n2)cc1	nt	i	i	i	i	i
COc1ccc2nc(NC(C)=O)sc2c1	i	i	i	138.6	i	i
Cc1ccc(O)c(N=NC2=C(O)CC(C)(C)CC2=O)c1	i	i	i	i	62	i
CCOC(=O)N1CCC(NS(=O)(=O)c2cc(Br)cc3c2N(C(=O)CC)CC3)CC1	i	i	i	i	i	i
Cc1ccc2nc(-c3ccc(NC(=O)CSc4nccc(=O)[nH]4)cc3)sc2c1	nt	i	144	134	i	i
CC(C(=O)Nc1nc2ccccc2[nH]1)N1C(=O)C2CC=CCC2C1=O (stereo unspecified)	i	i	i	i	i	i
Cc1ccc2nc(C)/c(=N\O)c(C)nc2c1	i	i	195	137	i	i
O=C1c2ccccc2CN1CCNC(=S)NC1CCCCC1	nt	i	i	i	i	i
CCOC(=O)c1ccc2nc(C)c(CCC(C)=O)c(Cl)c2c1	i	i	i	129	i	i
COc1cccc2c(=O)c(C(=O)NCc3cccs3)c[nH]c12	i	i	i	130.5	i	i
CCOC(=O)c1[nH]c(C)c(C(=O)c2ccc(C)cc2)c1C	i	i	i	i	i	i
Cc1ccc(S(=O)(=O)NC(=O)c2cc(C)n(CCCn3ccnc3)c2C)cc1	i	i	i	i	i	i
COC(=O)c1sc(NC(=O)c2oc3ccccc3c2C)nc1C	i	i	i	144	i	i
SMILES	SDO1 yeast rescue	FLuc act counter	APP 5'UTR act	STAT1 activator	FLuc inh counter	NF-kB neuron act
CCCCc1ccc(-c2nc(N)n[nH]2)cc1	i	i	i	i	68	i
O=C1SC(SC(=Nc2ccccc2)Nc2ccccc2)C(=O)N1c1ccccc1 (stereo unspecified)	i	i	i	138	i	i
O=C(O)CCCC(=O)Nc1cccc(C(=O)Nc2ccccc2C(=O)O)c1	nt	i	i	i	i	i
N/C(=N\OC(=O)CC1CCCCC1)c1cccnc1	i	i	i	i	65	i
COc1ccc(-c2csc(NC(=O)CC(C)C)n2)cc1	i	i	i	i	i	i
CS(=O)(=O)N1CCN(c2ccc(NC(=S)NC(=O)c3cccs3)cc2)CC1	nt	i	i	i	i	i
Cc1nc2ccc(NC(=O)c3ccccc3)cc2s1	nt	i	i	131	i	i
CN(C)/C=N/c1sc2c(c1C(N)=O)CCCC2	nt	i	i	i	i	i
O=C(NNC1=NCCCCC1)Nc1cccc(Cl)c1	nt	i	i	136.0	i	i
CC(=O)Nc1ccc2c(c1)C(=O)N(c1ccc(C)cc1)C2=O	i	i	i	i	i	i
O=C(c1ccccc1)c1ccccc1C(=O)N1CCN(C(=O)c2ccccc2)CC1	nt	i	i	i	i	i
Cc1c(/C=C/C(=O)c2ccc(O)cc2)cnn1C	i	i	i	i	58	i
O=c1[nH]c2ccccc2c2nc3ccccn3c12	i	i	i	i	53.8	i
COC(=O)c1cc(OC)c(OC)cc1NC(=O)c1ccc(OC)c(OC)c1	i	i	i	i	i	i
O=[N+]([O-])c1ccccc1N/N=C\c1ccccc1Cl	i	i	nt	i	i	3.7
Cc1cccc(CN2CCN(c3nc4nonc4nc3NC3CC3)CC2=O)c1	nt	i	i	i	i	i
CCCCCNC(=O)Cc1cc(=O)[nH]c(=O)[nH]1	i	i	i	i	i	i
O=c1oc2ccccc2c(Nc2cccc3cccnc23)c1[N+](=O)[O-]	nt	i	i	i	i	i
Cc1cc(N2C(=O)C(O)=C(C(=O)c3ccc(C)o3)C2c2cccs2)no1 (stereo unspecified)	i	i	i	i	i	i
Cn1c(SCc2cccc(F)c2)nnc1-c1ccccn1	i	i	i	i	i	i
CCn1c(SCC(=O)Nc2ccc(-c3nc4ccc(C)cc4s3)cc2)nnc1-c1ccccc1	i	i	i	132	i	i
Cn1c(CN2CCCC2)nc2cc(NC(=O)c3ccc(Cl)cc3)ccc21	nt	i	i	146	i	i
CNS(=O)(=O)c1ccc(NC(=O)c2ccccn2)cc1	i	i	i	i	i	i
COc1ccc(NC(=O)c2c(Cl)nc3ccccn23)cc1	nt	i	i	134	i	i
O=C(Nc1cnc2ccccn2c1=O)c1ccc(F)cc1	i	i	i	i	i	i
SMILES	SDO1 yeast rescue	FLuc act counter	APP 5'UTR act	STAT1 activator	FLuc inh counter	NF-kB neuron act
O=C(O)/C=C/C(=O)NNC(=O)c1cccc(Br)c1	i	i	i	i	i	i
O=C(c1ccccc1)n1c(=S)nc2ccccn21	nt	i	nt	nt	94	nt
Cc1ccc(CSCC(=O)NCc2ccco2)cc1	nt	i	i	i	i	i
C/C(=N\NC(=O)C(N)=O)c1ccc(NC(=O)c2cccs2)cc1	nt	i	i	137	i	i
COC(=O)c1[nH]c2ccc(C)cc2c1NC(=O)CCN1CCN(C2CCCCC2)CC1	i	i	i	i	i	i
COc1ccc(/C=C/C(=O)c2c(C)nc3ccccn23)cc1	i	i	i	141	i	i
COc1ccc(Nc2nc(N)nc(CSC(=S)N3CCCCC3)n2)cc1	nt	i	i	129	i	i
COc1cc(-c2cc(=O)c3ccccc3o2)ccc1O	nt	i	i	134	i	i
COc1ccc(-c2cc3nc(C)cc(N)n3n2)cc1	i	i	147.4	i	95.3	4.14
O=C1c2ccccc2CN1CCSC(=S)N1CCSCC1	nt	i	i	134	i	i
O=C(Nc1cccc2nsnc12)c1cccs1	i	i	i	i	i	i
Cc1cccc2[nH]c(-c3ccc(NC(=O)c4ccco4)cc3)nc12	i	i	i	130.2	i	i
COc1ccc(C2CC(c3ccccc3)=NN2c2ccc(Cl)c(C(=O)O)c2)cc1 (stereo unspecified)	nt	i	i	i	i	i
